Results as given in ChEMBL document CHEMBL1150857, “Dendocarbins A--N, new drimane sesquiterpenes from the nudibranch Dendrodoris carbunculosa” (J Nat Prod, 2001).
Values after ≈ are worked out from the molar mass of the structure shown.

Legend:
Assay type in all cases: functional, cell-based
P388 [1] = assay: Cytotoxicity against drug-sensitive mouse P388 cells
In short: (§1)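 Murine leukemia P388 lines were tested: the drug-sensitive strain (P388/S), the adriamycin-resistant line (P388/ADR) and the vincristine-resistant line (P388/VCR). Cytotoxicity was expressed as IC50.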

P388 [2] = assay: Cytotoxicity against vincristine-resistant mouse P388 cells in absence of 0.004 ug/mL vincristine; in short: as §1
P388 [3] = assay: Cytotoxicity against vincristine-resistant mouse P388 cells in presence of 0.004 ug/mL vincristine
P388 [4] = assay: Cytotoxicity against adriamycin-resistant mouse P388 cells in absence of 0.1 ug/mL adriamycin; in short: as §1
P388 [5] = assay: Cytotoxicity against adriamycin-resistant mouse P388 cells in presence of 0.1 ug/mL adriamycin

| SMILES | IC50 (P388 [1]) [µg/mL] | IC50 (P388 [2]) [µg/mL] | IC50 (P388 [3]) [µg/mL] | IC50 (P388 [4]) [µg/mL] | IC50 (P388 [5]) [µg/mL] |
| --- | --- | --- | --- | --- | --- |
| CC(=O)O[C@@H]1OC(=O)C2=CC[C@H]3C(C)(C)CCC[C@]3(C)[C@H]21 | 10.2 (≈ 34.9 µM) | 10.2 (≈ 34.9 µM) | 9 | 8 | 10.1 |
| CC1(C)CCC[C@]2(C)C3=C(CC[C@@H]12)C(=O)O[C@@H]3O | 3.2 (≈ 12.8 µM) | 2.5 (≈ 9.99 µM) | 2.5 | 2.5 | 2.5 |
| CC1(C)CCC[C@]2(C)C3=C(C(=O)OC3O)[C@H](O)C[C@@H]12 (mixture of isomers) [DENDOCARBIN L/DENDOCARBIN M] | > 25 | > 25 | > 25 | > 25 | > 25 |
| CC1(C)CCC[C@]2(C)[C@@H]3C(=CC[C@@H]12)C(=O)O[C@H]3O [DENDOCARBIN A] | > 25 | > 25 | > 25 | > 25 | > 25 |
| CC1(C)C[C@H](O)C[C@]2(C)[C@H]3C(=O)OCC3=CC[C@@H]12 [DENDOCARBIN B] | 11.5 (≈ 45.9 µM) | 10.2 (≈ 40.7 µM) | 9 | 7 | 10.5 |
| CC1(C)CCC[C@]2(C)[C@@H]3C(=C[C@H](O)[C@@H]12)CO[C@H]3O [DENDOCARBIN C] | > 25 | > 25 | > 25 | > 25 | > 25 |
| CC1(C)CCC[C@]2(C)[C@H]3[C@H](O)OC(=O)[C@@]3(O)CC[C@@H]12 [DENDOCARBIN D] | 15 (≈ 55.9 µM) | 16 (≈ 59.6 µM) | 14 | 16 | 16 |
| CC1(C)[C@@H](O)CC[C@]2(C)[C@H]3C(=O)OC(=O)C3=CC[C@@H]12 [DENDOCARBIN E] | > 25 | 22.5 (≈ 85.1 µM) | > 25 | 19 | > 25 |
| C[C@@]1(CO)CCC[C@]2(C)[C@H]3C(=O)OC(=O)C3=CC[C@@H]12 [DENDOCARBIN F] | > 25 | > 25 | > 25 | > 25 | 22 |
| CC1(C)CCC[C@]2(C)[C@H]3C(=O)OC(=O)C3=C[C@H](O)[C@@H]12 [DENDOCARBIN G] | > 25 | > 25 | > 25 | > 25 | > 25 |
| CC1(C)CCC[C@]2(C)[C@H]3C(=O)OC(=O)C3=CC[C@@H]12 [DENDOCARBIN H] | 10.8 (≈ 43.5 µM) | 10.1 (≈ 40.7 µM) | 8 | 10.1 | 10.5 |
| CCOC1OC(=O)C2=C1[C@@H](O)C[C@H]1C(C)(C)CCC[C@]21C (stereo not given in full) [DENDOCARBIN I] | 10 (≈ 34 µM) | 10.2 (≈ 34.6 µM) | 10.2 | 8 | 10 |
| CCO[C@H]1OC(=O)C2=C1[C@@]1(C)CCCC(C)(C)[C@@H]1C[C@H]2O [DENDOCARBIN J] | 17 (≈ 57.7 µM) | 4 (≈ 13.6 µM) | 4 | 11 | 8 |
| CCO[C@@H]1OC(=O)C2=C1[C@@]1(C)CCCC(C)(C)[C@@H]1C[C@H]2O [DENDOCARBIN K] | 10.5 (≈ 35.7 µM) | 10.5 (≈ 35.7 µM) | 9 | 9 | 10.5 |
| CC1(C)CCC[C@]2(C)[C@H]3[C@H](O)OC[C@]34O[C@@H]4[C@H](O)[C@@H]12 [DENDOCARBIN N] | > 25 | > 25 | > 25 | > 25 | > 25 |
| CC1(C)CCC[C@]2(C)[C@@H]3C(=CC[C@@H]12)CO[C@H]3O [ISODRIMENINOL] | 13 (≈ 55 µM) | 22 (≈ 93.1 µM) | > 25 | 18 | 18 |
